Measurements reported in ChEMBL document CHEMBL3871266, “Synthesis and cytotoxic activity of novel A-ring cleaved ursolic acid derivatives in human non-small cell lung cancer cells” (Eur J Med Chem, 2016).
Calls of active or inactive are those of the source. No cut-off for these calls is given here.

Columns and labels:
[1] = Cytotoxicity against human NCI-H460 cells expressing CTR5 gene assessed as reduction in cell viability measured after 72 hrs by CellTiter-Blue cell viability assay; assay type: functional, cell-based; conditions: Homo sapiens, NCI-H460, 72 h; read-out: IC50
Outline: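 Monolayer cultures in RPMI-1640 with 10% FBS at 37°C, seeded at 850 (H460 CTR5), 660 (H460 LKB1+/+) or 1780 (H322) cells/well so that the end point reaches 70–80% confluence. Treated 72h; vehicle 0.15% DMSO. CellTiter-Blue added until colour change (50–60, 80–90 or 100–120 min respectively), fluorescence read at 590 nm. IC50 by nonlinear regression; three independent experiments.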

[2] = Cytotoxicity against human NCI-H322 spheroids assessed as reduction in cell viability measured after 96 hrs by CellTiter-Glo luminescence viability assay; assay type: functional; conditions: NCI-H322, 96 h
Outline: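 Spheroids grown in round-bottom ultralow-attachment wells, 495 (H460 CTR5) or 650 (H322) cells/well. Drug exposure 96h with DMSO vehicle. CellTiter-Glo added, shaken 20 min, left 10 min, then luminescence read. IC50 by nonlinear regression; three independent experiments.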

[3] = system: NCI-H460; assay: Induction of apoptosis in human NCI-H460 cells expressing CTR5 gene assessed as late apoptotic cells at 5 uM measured after 72 hrs by Annexin V-Cy5/propidium iodide staining-based flow cytometry (reference value: 3.2%); assay type: functional
[4] = system: NCI-H460; assay: Induction of apoptosis in human NCI-H460 cells expressing CTR5 gene assessed as cleaved PARP level at 3 to 5.5 uM measured after 24 hrs by Western blot analysis; assay type: functional, cell-based
Outline: (§1)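 Cells were seeded at 3×10^5 (H460) or 4.2×10^5 (H322) per dish and treated 24h later with DMSO or a concentration series for 24h. Lysed in cold RIPA with phosphatase and protease inhibitors, then sonicated. 30 μg protein run on Bis-Tris gels and transferred to nitrocellulose or PVDF. Detection used infrared secondary antibodies on an Odyssey imager. Signal normalized to β-actin or GAPDH and to DMSO control; three independent experiments.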

[5] = system: NCI-H460; assay: Induction of apoptosis in human NCI-H460 cells expressing CTR5 gene assessed as increase in cleavage of procaspase7 at 3 to 5.5 uM measured after 24 hrs by Western blot analysis; assay type: functional, cell-based; outline: as §1
[6] = system: NCI-H460; assay: Induction of apoptosis in human NCI-H460 cells expressing CTR5 gene assessed as decrease in procaspase3 level at 4.5 uM measured after 24 hrs by Western blot analysis; assay type: functional; parameters: scale not given: the % may be the effect or the level left; outline: as §1
[7] = system: NCI-H322; assay: Induction of apoptosis in human NCI-H322 cells assessed as increase in cleaved caspase7 level at 3 to 5.5 uM measured after 24 hrs by Western blot analysis; assay type: functional, cell-based; outline: as §1
[8] = Downregulation of Mcl1 long isoform protein expression in human NCI-H460 cells expressing CTR5 gene at 3 to 4.5 uM measured after 24 hrs by Western blot analysis; assay type: functional, cell-based; outline: as §1
[9] = system: NCI-H460; assay: Induction of apoptosis in human NCI-H460 cells expressing CTR5 gene assessed as downregulation of Mcl1 short isoform expression at 3 to 4.5 uM measured after 24 hrs by Western blot analysis; assay type: functional, cell-based; outline: as §1
[10] = system: NCI-H460; assay: Induction of apoptosis in human NCI-H460 cells expressing CTR5 gene assessed as early apoptotic cells at 20 uM measured after 72 hrs by Annexin V-Cy5/propidium iodide staining-based flow cytometry (reference value: 1.8%); assay type: functional
[11] = system: NCI-H460; assay: Induction of apoptosis in human NCI-H460 cells expressing CTR5 gene assessed as late apoptotic cells at 20 uM measured after 72 hrs by Annexin V-Cy5/propidium iodide staining-based flow cytometry (reference value: 2.7%); assay type: functional
[12] = system: NCI-H460; assay: Induction of apoptosis in human NCI-H460 cells expressing CTR5 gene assessed as viable cells at 4 uM measured after 72 hrs by Annexin V-Cy5/propidium iodide staining-based flow cytometry (reference value: 94.6%); assay type: functional; conditions: NCI-H460, 72 h, read-out: Activity
[13] = system: NCI-H460; assay: Induction of apoptosis in human NCI-H460 cells expressing CTR5 gene assessed as early apoptotic cells at 4 uM measured after 72 hrs by Annexin V-Cy5/propidium iodide staining-based flow cytometry (reference value: 1.8%); assay type: functional
[14] = system: NCI-H460; assay: Induction of apoptosis in human NCI-H460 cells expressing CTR5 gene assessed as necrotic cells at 4 uM measured after 72 hrs in presence of autophagy inhibitor chloroquine by Annexin V-Cy5/propidium iodide staining-based flow cytometry (reference value: 0.9%); assay type: functional
[15] = system: NCI-H460; assay: Decrease in mTOR level in human NCI-H460 cells expressing CTR5 gene at 3 to 5.5 uM measured after 24 hrs by Western blot analysis; assay type: functional, cell-based; outline: as §1
[16] = system: NCI-H460; assay: Increase in lipidation of LC3A/B1 to LC3A/B2 in human NCI-H460 cells expressing CTR5 gene measured after 24 hrs by Western blot analysis; assay type: functional, cell-based; outline: as §1
[17] = system: NCI-H322; assay: Increase in lipidation of LC3A/B1 to LC3A/B2 in human NCI-H322 cells measured after 24 hrs by Western blot analysis; assay type: functional, cell-based; outline: as §1
[18] = Upregulation of LC3-2 level in human NCI-H460 cells expressing CTR5 gene at 3.5 uM measured after 24 hrs by reverse-phase protein array method relative to control; assay type: functional, cell-based
[19] = target: Serine/threonine-protein kinase mTOR (Homo sapiens) (UniProt P42345); assay: Inhibition of mTOR in human NCI-H460 cells expressing CTR5 gene assessed as decrease in S6 phosphorylation at S240/44 site by reverse-phase protein array method relative to control; assay type: cell-based
[20] = system: NCI-H460; assay: Induction of autophagy in human NCI-H460 cells expressing CTR5 gene measured after 24 hrs by reverse-phase protein array method; assay type: functional, cell-based

Q: With C=C(C)[C@@H]1CC[C@]2(C)[C@H](C[C@@H](F)C34OC(=O)[C@@]5(CC[C@@H](C)[C@H](C)[C@@H]35)CC[C@]42C)[C@@]1(C)CCC(=O)NCCC as the molecule, how does the IC50 [1] read?
A: The IC50 was 2.6 µM.

Q: And the IC50 [2]?
A: The IC50 was 10 µM.

Q: And the Activity [3]?
A: The Activity was 29.1%.

Q: What about the Activity [4] of the same molecule?
A: The Activity was “Active”.

Q: And the Activity [5]?
A: Its Activity is “Active”.

Q: And the Activity [6]?
A: The Activity was 29%.

Q: What about the Activity [7] of the same molecule?
A: The Activity was “Active”.

Q: What about the Activity [8] of the same molecule?
A: Its Activity is “Dose-dependent effect”.

Q: What about the Activity [9] of the same molecule?
A: Its Activity is “Dose-dependent effect”.

Q: And the Activity [10]?
A: Its Activity is 2.8%.

Q: What about the Activity [11] of the same molecule?
A: Its Activity is 2%.

Q: And the viability at 4 µM [12]?
A: The viability at 4 µM was 77.4%.

Q: And the Activity [13]?
A: Its Activity is 7.6%.

Q: And the Activity [14]?
A: Its Activity is 3.6%.

Q: What about the Activity [15] of the same molecule?
A: Its Activity is “Active”.

Q: And the Activity [16]?
A: The Activity was “Dose-dependent effect”.

Q: What about the Activity [17] of the same molecule?
A: Its Activity is “Dose-dependent effect”.

Q: And the Activity [18]?
A: The Activity was 10.7%.

Q: And the inhibition [19]?
A: Its inhibition is 8.4%.

Q: What about the Activity [20] of the same molecule?
A: Its Activity is “Active”.
